Measurements of several laboratories.
Protocols differ between the studies behind these lines. pIC50: −log10 of the molar value. In brackets after ≈: the same amount, converted by molar mass.

Structure (SMILES) | tested on | assay | test system | setting | measurement | value
Cc1cccc(-n2ncc(Cl)c(Cl)c2=O)c1 | NCI-H1650 | cell growth or viability, resazurin | – | 96 h | pIC50 | 5.91
C1CCNCC1 | Cryptosporidium parvum | parasite growth, imaging | HCT-8 | 1 mM, 24 h, intracellular | activity vs control | 104%
CC(C)CCCCCCCCCCCCc1cc(O)cc(O)c1 | Klebsiella pneumoniae | microbial growth | ATCC29665 | – | pIC50 | < 3.70
COC(=O)c1cc(-c2cccc(NC(=O)Nc3ccc(Cl)c(C(F)(F)F)c3)c2)on1 | Klebsiella pneumoniae | microbial growth, broth dilution | BAA1705 | – | MIC | > 64 µg/mL
O=C(N/N=C1\C(=O)N(Cc2ccccc2)c2ccc(Br)cc21)c1cc2ccccc2[nH]1 | HT-29 | cell growth or viability | – | 30 µM | inhibition | 94.7%
N#CCc1c[nH]c2ccccc12 | Cryptosporidium parvum | parasite growth | HCT-8 | 24 h, intracellular | EC90 | 1230 µM
O=C(N/N=C1\C(=O)N(Cc2ccccc2)c2ccccc21)c1cc2ccccc2[nH]1 | HT-29 | cell growth or viability | – | 30 µM | inhibition | 92.7%
CC(C)CCCCCCCCCCCCCCc1cc(O)cc(O)c1 | Klebsiella pneumoniae | microbial growth | ATCC29665 | – | pIC50 | < 3.70
C[C@H]1COc2c(N3CCN(C)CC3)c(F)cc3c(=O)c(C(=O)O)cn1c23 | Klebsiella pneumoniae | microbial growth, broth dilution | BAA1705 | – | MIC | 64 µg/mL (≈ 177 µM)
CCC(CCCCCCCCCCc1cc(O)cc(O)c1)C(C)C (stereo not drawn) | Klebsiella pneumoniae | microbial growth | ATCC29665 | – | pIC50 | < 3.70
COC(=O)c1cc(-c2cccc(NC(=O)Nc3ccc(OC)cc3)c2)on1 | Klebsiella pneumoniae | microbial growth, broth dilution | BAA1705 | – | MIC | > 64 µg/mL
CO[C@H]1/C=C/O[C@@]2(C)Oc3c(C)c(O)c4c(O)c(c(/C=N/N5CCN(C)CC5)c(O)c4c3C2=O)NC(=O)/C(C)=C\C=C\[C@H](C)[C@H](O)[C@@H](C)[C@@H](O)[C@@H](C)[C@H](OC(C)=O)[C@@H]1C | Mycobacterium tuberculosis variant bovis BCG | microbial growth | BCG | 7 days | MIC | 0.1 µg/mL (≈ 0.122 µM)
CCC1(c2ccc(N)cc2)CCC(=O)NC1=O (stereo not drawn) | A2780 | cell growth or viability, CCK-8 | – | 48 h | pIC50 | < 4.30
COc1ccc2c(c1)/C(=N/NC(=O)c1cc3ccccc3[nH]1)C(=O)N2Cc1ccccc1 | HT-29 | cell growth or viability | – | 30 µM | inhibition | 94%
CCOC(=O)c1nnn(-c2cccc(NC(=O)Nc3ccc(Cl)c(Cl)c3)c2)c1C | Klebsiella pneumoniae | microbial growth, broth dilution | BAA1705 | – | MIC | > 64 µg/mL
Cc1ccc(CN2C(=O)/C(=N\NC(=O)c3cc4ccccc4[nH]3)c3ccccc32)cc1 | HT-29 | cell growth or viability | – | – | pIC50 | 5.61
COC(=O)c1cc(-c2cccc(NC(=S)NC3CCCCC3)c2)on1 | Klebsiella pneumoniae | microbial growth, broth dilution | BAA1705 | – | MIC | > 64 µg/mL
N#Cc1ccc(CN2C(=O)/C(=N\NC(=O)c3cc4ccccc4[nH]3)c3ccccc32)cc1 | HT-29 | cell growth or viability | – | – | pIC50 | 5.09
COc1c2c(cc3c1OCO3)[C@]13C=C[C@H](OC)C[C@@H]1[N@](C2)C[C@H]3OC(=O)c1ccco1 | HT-29 | cell growth or viability, WST-1 | – | – | pIC50 | < 5.00
O=C(N/N=C1\C(=O)N(Cc2ccccc2)c2ccc(Cl)cc21)c1cc2ccccc2[nH]1 | HT-29 | cell growth or viability | – | 30 µM | inhibition | 94.3%
COC(=O)c1cc(-c2cccc(NC(=S)Nc3ccccc3Cl)c2)on1 | Klebsiella pneumoniae | microbial growth, broth dilution | BAA1705 | – | MIC | > 64 µg/mL
COc1c2ccoc2cc2oc(=O)ccc12 | RD | cell growth or viability, WST-1 | – | 48 h | pIC50 | 4.50
O=C(N/N=C1\C(=O)N(Cc2ccc(Cl)cc2)c2ccccc21)c1cc2ccccc2[nH]1 | HT-29 | cell growth or viability | – | 30 µM | inhibition | 93.7%
COC(=O)c1cc(-c2cccc(NC(=O)Nc3c(C)cccc3C)c2)on1 | Klebsiella pneumoniae | microbial growth, broth dilution | BAA1705 | – | MIC | > 64 µg/mL
